Source: publication PMC7398576 (Oncogene, 2020)

What was measured:
[1] = biological target: zinc finger proteins (ZF1-Nluc/ZF2-Cluc complementation) (Photinus pyralis, UniProt P08659, D436G/I423L/L530R); experiment: ZF1-Nluc/ZF2-Cluc complementation in the absence of p53; assay type: biochemical
p63γ = p63γ (Homo sapiens, UniProt Q9H3D4); experiment: ZF1-Nluc/ZF2-Cluc DNA-binding competition assay, p63γ; assay type: biochemical; conditions: at low micromolar concentrations
[2] = tested on: p53 target genes (p21, MDM2, PUMA) in U2OS cells; experiment: Western blot / RT-PCR of p53 level and target genes in U2OS cells; assay type: cell-based, human
p53 [3] = biological target: T1, p53 (Homo sapiens, UniProt P04637); experiment: Glutaraldehyde crosslinking of p53 in H1299 extract; assay type: biochemical; conditions: 10 μM NSC194598
In short: (§1)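 H1299 cells transiently transfected with pcDNA3 FLAG-tagged wild-type or mutant p53 were lysed in HEPES buffer (50 mM HEPES pH 8.0, 5 mM EDTA, 150 mM NaCl, 0.5% NP-40, protease inhibitors) and spun to clear. Lysate was held with 10 μM test compound for 20 min at 23 °C. It was then crosslinked with 0.01–0.1% glutaraldehyde for 5 min at 23 °C and quenched with Tris-HCl pH 8.0 to 100 mM. Monomer, dimer and tetramer were read by western blot (FL393).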

p53 [4] = biological target: p53 (Homo sapiens, UniProt P04637, R175H); experiment: as above; assay type: biochemical; conditions: 10 μM NSC194598
In short: as §1

TCF1 [5] = biological target: T2, TCF1 (Homo sapiens, UniProt P36402); experiment: TCF1-specific zinc finger competition assay; assay type: biochemical
T2 sequence (P36402 whole entry, the tested form may be a part): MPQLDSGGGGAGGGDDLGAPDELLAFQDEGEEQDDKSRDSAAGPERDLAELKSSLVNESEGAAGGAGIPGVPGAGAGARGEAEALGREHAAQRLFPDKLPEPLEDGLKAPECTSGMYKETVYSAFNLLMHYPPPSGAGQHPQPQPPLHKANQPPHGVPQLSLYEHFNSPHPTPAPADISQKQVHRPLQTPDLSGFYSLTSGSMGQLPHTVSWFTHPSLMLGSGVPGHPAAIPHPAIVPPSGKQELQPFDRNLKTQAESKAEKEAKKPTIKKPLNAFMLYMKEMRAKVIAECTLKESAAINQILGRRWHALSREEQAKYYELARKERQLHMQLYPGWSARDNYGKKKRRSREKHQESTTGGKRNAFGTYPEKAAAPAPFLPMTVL

[6] = biological target: TAF1 bromodomain 2 (aa 1501–1635) (Homo sapiens, UniProt P21675); experiment: Differential scanning fluorimetry; assay type: binding; conditions: 100 μM compound, 4.5 μM protein
TAF1 bromodomain 2 (aa 1501–1635), sequence (P21675 1522-1656): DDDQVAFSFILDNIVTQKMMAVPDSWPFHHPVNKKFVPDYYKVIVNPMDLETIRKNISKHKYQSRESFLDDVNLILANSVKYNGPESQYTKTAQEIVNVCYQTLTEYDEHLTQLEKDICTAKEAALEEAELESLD
In short: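 TAF1 second bromodomain (residues 1501–1635) purified by Ni-NTA and size exclusion. Thermal shift with 4.5 μM protein, 100 μM compound and 5× SYPRO Orange in HEPES pH7.4/150 mM NaCl/2 mM DTT/2% DMSO. Ramp 25–95 °C at 1 °C/min, fluorescence at 610 nm every 0.5 °C, four replicates. ΔTm relative to DMSO reference.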

RET oncogene = conditions: cited from earlier work
p63γ-A167P = p63γ-A167P (Homo sapiens, UniProt Q9H3D4, A206P); experiment: ChIP of p63γ-A167P temperature-sensitive mutant; assay type: cell-based; conditions: 32 °C
p63γ-A167P, sequence (Q9H3D4 40-487 isoform Q9H3D4-5 A206P limits assumed): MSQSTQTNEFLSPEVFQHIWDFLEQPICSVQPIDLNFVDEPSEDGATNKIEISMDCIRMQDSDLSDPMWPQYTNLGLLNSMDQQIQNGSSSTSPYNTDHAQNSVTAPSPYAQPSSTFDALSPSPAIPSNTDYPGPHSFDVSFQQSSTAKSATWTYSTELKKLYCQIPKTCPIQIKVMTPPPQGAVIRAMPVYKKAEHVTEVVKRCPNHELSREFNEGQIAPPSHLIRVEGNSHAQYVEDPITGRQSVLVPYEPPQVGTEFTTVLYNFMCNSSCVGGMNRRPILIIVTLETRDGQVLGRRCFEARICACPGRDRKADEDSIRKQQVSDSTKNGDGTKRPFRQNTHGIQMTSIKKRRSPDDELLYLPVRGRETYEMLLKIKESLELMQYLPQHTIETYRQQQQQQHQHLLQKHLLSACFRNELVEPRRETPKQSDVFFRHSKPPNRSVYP
In short: (§2)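 ChIP by standard procedure, read by SYBR Green real-time PCR of target promoters. Antibodies: anti-HA tag (C29F4) for p63, p73 and c-MYC; KH95 for E2F1.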

[7] = tested on: MDM2-mediated ubiquitination of p53; experiment: In vivo ubiquitination assay in H1299 cells; assay type: cell-based; conditions: H1299, 5 h treatment
In short: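 H1299 cells co-transfected (PEI, 36 h) with 2 μg His6-ubiquitin, 0.2 μg p53 and 2 μg MDM2 plasmids, then treated 5 h. Lysed in 6 M guanidinium buffer, bound to Ni-NTA 16 h at 23 °C, washed with urea buffers (pH8.0 then 6.3). Imidazole/SDS elution 20 min at 23 °C, DO-1 western blot.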

c-Myc = c-Myc (Homo sapiens, UniProt P01106); experiment: ChIP of transiently expressed c-Myc; assay type: cell-based
c-Myc, sequence (P01106 whole entry): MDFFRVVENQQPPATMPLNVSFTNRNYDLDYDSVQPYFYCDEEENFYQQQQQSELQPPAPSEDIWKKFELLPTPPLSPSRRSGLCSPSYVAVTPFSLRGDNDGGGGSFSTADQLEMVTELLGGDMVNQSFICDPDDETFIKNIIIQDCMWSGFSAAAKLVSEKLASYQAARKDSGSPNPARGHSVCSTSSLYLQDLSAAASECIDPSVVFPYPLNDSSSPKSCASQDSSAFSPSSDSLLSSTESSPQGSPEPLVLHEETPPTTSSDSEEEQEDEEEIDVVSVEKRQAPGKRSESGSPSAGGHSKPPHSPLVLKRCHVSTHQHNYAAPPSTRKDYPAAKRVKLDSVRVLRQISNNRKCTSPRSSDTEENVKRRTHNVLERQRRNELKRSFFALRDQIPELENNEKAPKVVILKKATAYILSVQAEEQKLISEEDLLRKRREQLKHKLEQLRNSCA
c-Myc, sequence (P61244 whole entry partner): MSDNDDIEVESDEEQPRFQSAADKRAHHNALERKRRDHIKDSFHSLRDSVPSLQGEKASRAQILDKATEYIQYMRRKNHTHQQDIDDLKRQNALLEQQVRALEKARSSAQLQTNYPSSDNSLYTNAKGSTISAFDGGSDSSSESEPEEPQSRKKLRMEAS
In short: as §2

[8] = tested on: G-quadruplex DNA structures; conditions: cited from earlier work
p53 [9] = biological target: T1, p53; experiment: ZF1-Nluc/ZF2-Cluc DNA-binding competition assay; assay type: biochemical; conditions: at low micromolar concentrations
TCF1 [10] = biological target: T2, TCF1; experiment: Biotinylated oligonucleotide pull down assay, FLAG-TCF1; assay type: biochemical
H1299-p53-A138V cells = experiment: Western blot in H1299-p53-A138V temperature-sensitive cells; assay type: cell-based; conditions: activated at 32 °C, 8 h
In short: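 H1299 (p53-null) cells stably carrying temperature-sensitive p53-A138V were grown in DMEM with 10% FBS. They were kept at 39 °C or shifted to 32 °C with test compound for 8 h. Cells were lysed in 50 mM Tris-HCl pH 8.0, 5 mM EDTA, 150 mM NaCl, 0.5% NP-40 and protease inhibitors. p53 and target genes were resolved by SDS-PAGE and western blot.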

SJSA cells = experiment: Western blot in SJSA cells; assay type: cell-based; conditions: 5–20 μM
In short: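 SJSA cells (MDM2-amplified) were co-treated with the MDM2 inhibitor Nutlin and test compound for 32 h. Lysis was in NP-40/Tris buffer with protease inhibitors, followed by SDS-PAGE and western blot for p53 level and target-gene induction, including p21.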

Primary mouse thymocytes = experiment: Primary mouse thymocytes, radiation-induced apoptosis and viability; assay type: cell-based
[11] = biological target: FLAG-p53-94-312 DNA-binding domain (Homo sapiens, UniProt P04637); experiment: Differential scanning fluorimetry; conditions: 100 μM compound, 4.5 μM protein
In short: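 FLAG-p53 94–312 expressed in E. coli (pET-28b), purified on M2 beads and FLAG-peptide eluted. DSF with 4.5 μM protein, 100 μM test compound and 5× SYPRO Orange in 50 mM HEPES pH7.4, 150 mM NaCl, 2 mM DTT, 2% DMSO. Heated 25→95 °C at 1 °C/min, read every 0.5 °C at 610 nm, quadruplicate. ΔTm taken against DMSO wells.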

p53 [12] = biological target: T1, p53; experiment: p53-responsive luciferase reporter assay in transfected H1299 cells; assay type: cell-based; conditions: 6 h treatment
In short: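 H1299 cells (p53-null; 50,000/well) transfected 24 h by lipofection with 20 ng BP100-luciferase reporter, 5 ng CMV-lacZ and 0.2 ng CMV-p53. Then 6 h test compound. Activity expressed as luciferase/β-galactosidase ratio.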

p53 [13] = biological target: T1, p53; experiment: Trypsin digestion sensitivity of p53; assay type: biochemical
p73β-A156I = p73β-A156I (Homo sapiens, UniProt O15350, A156I); experiment: ChIP of p73β-A156I temperature-sensitive mutant; assay type: cell-based; conditions: 32 °C
p73β-A156I, sequence (O15350 1-499 isoform O15350-2 A156I): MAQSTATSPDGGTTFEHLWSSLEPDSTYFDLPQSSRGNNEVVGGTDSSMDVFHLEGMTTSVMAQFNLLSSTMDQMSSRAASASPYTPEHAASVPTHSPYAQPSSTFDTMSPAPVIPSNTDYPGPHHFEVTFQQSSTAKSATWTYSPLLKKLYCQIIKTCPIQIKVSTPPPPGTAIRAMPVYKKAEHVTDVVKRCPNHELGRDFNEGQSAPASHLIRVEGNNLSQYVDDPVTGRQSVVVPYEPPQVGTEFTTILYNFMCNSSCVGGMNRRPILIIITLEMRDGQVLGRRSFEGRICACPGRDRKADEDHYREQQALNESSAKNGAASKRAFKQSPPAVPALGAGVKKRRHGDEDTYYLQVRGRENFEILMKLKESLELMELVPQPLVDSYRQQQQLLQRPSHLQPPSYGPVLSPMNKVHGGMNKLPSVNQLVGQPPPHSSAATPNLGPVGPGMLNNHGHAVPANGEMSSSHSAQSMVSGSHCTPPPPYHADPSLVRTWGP
In short: as §2

p53 [14] = biological target: T1, p53; experiment: Biotinylated oligonucleotide pull down assay, p53 western blot; assay type: biochemical; conditions: for Inhibition of p53 DNA binding in oligonucleotide pull down: full-length p53
In short: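 Pull-down: p53 (~0.1 μl E. coli lysate, 100 ng) with 2 μg poly(dI-dC) and 100 ng biotinylated duplex oligo carrying the p53 site, in Tris pH7.2/150 mM NaCl DNA-binding buffer, 30 min at 4 °C. Captured on streptavidin magnetic beads 30 min at 4 °C, washed three times, boiled, p53 western blot. Pre-treated bead-bound FLAG-p53: 10 μM, 30 min, washed 3 min or 3 h, FLAG-peptide eluted.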

Foxo1 = experiment: Foxo1-responsive luciferase reporter assay in transfected H1299 cells; assay type: cell-based; conditions: 6 h treatment
In short: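 H1299 cells (50,000/well) lipofected for 24 h with 20 ng 3IRS-luciferase Foxo1 reporter, 5 ng CMV-lacZ and 10 ng CMV-Foxo1, then exposed to compound for 6 h. Readout: luciferase normalised to β-galactosidase activity.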

HCT116-p53−/− cells = experiment: Western blot in HCT116-p53−/− cells; assay type: cell-based
p53-Cluc fusion protein = p53-Cluc fusion protein (UniProt P04637+P08659, D436G/I423L/L530R); experiment: p53-Cluc luciferase fragment complementation DNA-binding assay; assay type: biochemical; conditions: read-out: IC50, inhibition of p53 sequence-specific DNA binding in vitro
In short: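 The cell-free reaction used crude E. coli BL21(DE3) extracts: ZF1-Nluc plus p53-Cluc, each expressed from pET-28b with 1 mM IPTG and 0.1 mM ZnCl2 at 18 °C for 18 h. DNA was 50 ng plasmid carrying 12 paired ZF1/p53 sites. Buffer was 100 mM potassium phosphate pH 7.8, 1 mM ZnCl2, 5% glycerol, 1 mM DTT. After 35 min at 32 °C, luciferin/ATP substrate was added, 10 min at 23 °C, then luminescence read. Three experiments.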

p53 [15] = biological target: T1, p53; experiment: In vitro oligomer formation of HA-p53 and FLAG-p53; assay type: biochemical
C57BL/6 mice = experiment: Radiation toxicity in mice; assay type: in vivo, mouse
E2F1 = E2F1 (Homo sapiens, UniProt Q01094); experiment: ChIP of E2F1-ER fusion protein; assay type: cell-based; conditions: tamoxifen-regulated E2F1-ER fusion protein
E2F1, sequence (Q01094 whole entry, the tested form may be a part): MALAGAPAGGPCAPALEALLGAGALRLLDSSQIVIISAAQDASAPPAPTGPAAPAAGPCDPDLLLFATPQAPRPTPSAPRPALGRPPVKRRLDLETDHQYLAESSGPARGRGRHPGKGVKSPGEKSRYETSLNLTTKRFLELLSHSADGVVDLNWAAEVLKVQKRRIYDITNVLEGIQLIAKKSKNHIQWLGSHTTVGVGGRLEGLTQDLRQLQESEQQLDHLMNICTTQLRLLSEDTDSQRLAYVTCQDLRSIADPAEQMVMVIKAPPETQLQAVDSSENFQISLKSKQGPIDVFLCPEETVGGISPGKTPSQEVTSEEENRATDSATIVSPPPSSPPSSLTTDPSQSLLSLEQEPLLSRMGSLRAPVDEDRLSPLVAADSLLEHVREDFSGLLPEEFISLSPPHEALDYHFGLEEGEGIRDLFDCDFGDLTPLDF
In short: as §2

p53 [16] = biological target: T1, p53; experiment: ChIP of p53 at target promoters in U2OS cells; assay type: cell-based
In short: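 U2OS cells in DMEM/10% FBS, given test compound alone or with IR for 4 h. Chromatin immunoprecipitation with DO-1 anti-p53. Precipitated DNA quantified by SYBR Green real-time PCR with primers for the p21 and MDM2 promoters.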

p73β = p73β (Homo sapiens, UniProt O15350); experiment: ZF1-Nluc/ZF2-Cluc DNA-binding competition assay, p73β; assay type: biochemical; conditions: at low micromolar concentrations
p73β, sequence (O15350 1-499 isoform O15350-2, species assumed): as the sequence (O15350 1-499 isoform O15350-2 A156I) above, with I156A counted along it

full-length luciferase = full-length luciferase (Photinus pyralis, UniProt P08659); experiment: Full-length luciferase activity; assay type: biochemical, Firefly
[17] = U2OS, compound alone, 10, 20 μM

p63γ, sequence (Q9H3D4 40-487 isoform Q9H3D4-5 limits assumed): as the sequence (Q9H3D4 40-487 isoform Q9H3D4-5 A206P limits assumed) above, with P167A counted along it

## [O-][n+]1c(CN2CCCCC2)nc2cccc3c2c1-c1ccccc1-3 [NSC194598]
[1]
  Effect on ZF1-Nluc/ZF2-Cluc complementation readout: did not stimulate readout
p63γ
  Inhibition of p63γ DNA binding in competition assay: inhibited
[2]; MDM2 inhibitor Nutlin or doxorubicin
  p21 induction after p53 activation by Nutlin and doxorubicin: inhibited p21 induction
[2]; U2OS after irradiation
  p21, MDM2, PUMA protein and mRNA expression: inhibition of p21, MDM2, PUMA protein and mRNA expression
[2]; U2OS, 40 μM
  p53 target gene expression, compound alone at 40 μM: decline in p53 target gene expression
[2]; U2OS, 4 h treatment
  Decrease of MDM2/p53 ratio: ~ 50%
[2]; [17]
  p53 level and target genes p21 and MDM2, compound alone: caused p53 accumulation and upregulation of target genes p21 and MDM2
[2]; compound alone
  p53 mRNA level: no increase in p53 mRNA level
  γH2AX and p53 Ser15 phosphorylation (DNA damage): no increase of γH2AX or p53 Ser15 phosphorylation
p53 [3]
  Crosslinking banding pattern of dimer and tetramer, wt p53: detected changes in the banding pattern
p53 [4]
  Crosslinking pattern of R175H conformational mutant: did not affect the crosslinking pattern
TCF1 [5]
  Effect on TCF1 competition with zinc finger protein: without effect
[6]
  Effect on melting temperature of TAF1 bromodomain 2: did not affect
RET oncogene
  Transcription of RET oncogene: inhibits the transcription of RET oncogene
p63γ-A167P
  In vivo DNA binding by p63γ-A167P (ChIP): inhibited
[7]
  MDM2-mediated ubiquitination of p53: had no effect
c-Myc
  DNA binding of c-Myc (ChIP): did not inhibit
[8]
  Binding to G-quadruplex DNA structures: binds G-quadruplex DNA structures
p53 [9]
  Inhibition of p53 DNA binding in competition assay: inhibited
TCF1 [10]
  Inhibition of TCF1 DNA binding in oligonucleotide pull down: did not inhibit
H1299-p53-A138V cells
  p21 induction and p53 level in H1299-p53-A138V: inhibited p21 induction without changing p53 level
SJSA cells
  p53 accumulation and p21 expression in SJSA versus U2OS: much weaker p53 accumulation and p21 expression
Primary mouse thymocytes; 1 μM or higher, with IR
  p53 level in irradiated thymocytes: reduced p53 level
Primary mouse thymocytes; 0.5–10 μM, 6 h, dose-dependent
  PARP and Caspase 3 cleavage after IR: blocked PARP and Caspase 3 cleavage
Primary mouse thymocytes; 20 hours after 5 Gy IR, 5 μM
  Thymocyte viability after IR (trypan blue exclusion): increased thymocyte viability
Primary mouse thymocytes; high concentrations, no IR
  p53 level and cleaved PARP, compound alone: caused p53 accumulation
Primary mouse thymocytes; no IR
  Thymocyte viability with compound alone (trypan blue exclusion): did not lose viability
[11]
  Increase in melting temperature (ΔTm) of FLAG-94-312: 0.5 °C
p53 [12]
  p53 activation of p53-responsive luciferase reporter: inhibited
p53 [13]
  p53 sensitivity to trypsin digestion: did not change sensitivity to trypsin digestion
p73β-A156I
  In vivo DNA binding by p73β-A156I (ChIP): inhibited
p53 [14]; 2.5 μM NSC194598
  Inhibition of DNA binding of p53 DNA-binding domain (90–312) (pull down): still showed inhibition
  Inhibition of DNA binding of p53 deletion mutant 1–360 (pull down): strongly inhibited
  Inhibition of DNA binding of p53 deletion mutant 90–393 (pull down): strongly inhibited
p53 [14]; 10 μM for 30 min, wash 3 min
  DNA binding of compound-treated FLAG-p53 after short wash: did not bind DNA
p53 [14]; 10 μM for 30 min, wash 3 h
  DNA binding of compound-treated FLAG-p53 after extensive wash: regained DNA-binding activity
p53 [14]
  Inhibition of p53 DNA binding in oligonucleotide pull down: inhibited p53 DNA binding
Foxo1
  Foxo1 activation of its luciferase reporter: did not inhibit
HCT116-p53−/− cells
  Induction of p21 and MDM2 in p53-null cells: did not induce p21 and MDM2
p53-Cluc fusion protein
  IC50: 180 nM
p53 [15]
  Oligomer formation of HA-p53 and FLAG-p53: did not inhibit oligomer formation
C57BL/6 mice; data not shown
  p53 or PARP cleavage in the thymus of treated animals (western blot): did not reveal increase of p53 or PARP cleavage
C57BL/6 mice; single i.p. injection of 80 μg, 8 Gy
  Body weight after irradiation: did not prevent body weight loss
C57BL/6 mice; single i.p. injection of 80 μg, 8 Gy, 40-day observation
  Survival after irradiation: statistically significant improvement in survival
E2F1
  DNA binding of E2F1 (ChIP): did not inhibit
p53 [16]; [17]
  p53 occupancy at the p21 promoter (ChIP), compound alone: increased p53 occupancy
p53 [16]; irradiated U2OS cells, 4 hrs
  p53 occupancy at p21 and MDM2 promoters (ChIP): reduced p53 occupancy
p73β
  Inhibition of p73β DNA binding in competition assay: inhibited

## Cc1ccc(C(=O)Cn2c3c(sc2=N)CCCC3)cc1 [PFTα, Pifithrin-α, reference compound]
full-length luciferase
  Effect on activity of full-length luciferase: inhibited
[1]
  Effect on ZF1-Nluc/ZF2-Cluc complementation readout: inhibited
p53 [14]
  Inhibition of p53 DNA binding in oligonucleotide pull down: had no effect
